ChEMBL document CHEMBL1153921, “Design, synthesis, and biological evaluation of novel 1-(1H-1,2,4-triazole-1-yl)-2-(2,4-difluorophenyl)-3-substituted benzylamino-2-propanols” (2009)
≈ marks a conversion by molar mass, not a printed value.

How the values were obtained:
Type in all cases: functional
[1] = test system: Cryptococcus neoformans; assay: Antimicrobial activity against Cryptococcus neoformans by micro-broth dilution method
Method in brief: (§1)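 ATCC standard strains. Broth microdilution in 96-well plates following NCCLS M27-A2 (reference broth dilution method for yeasts). Endpoint is MIC80, the lowest concentration giving 80% growth inhibition. Marketed reference antifungals ran alongside as positive controls.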

[2] = test system: Candida tropicalis; assay: Antimicrobial activity against Candida tropicalis by micro-broth dilution method
Method in brief: (§2)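 Clinical isolates. Tested by broth microdilution in 96-well plates following NCCLS M27-A2. MIC80, the minimum concentration inhibiting growth by 80%, was recorded. Marketed reference antifungals were included as positive controls.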

[3] = test system: Candida albicans; assay: Antimicrobial activity against Candida albicans by micro-broth dilution method; method in brief: as §1
[4] = test system: Aspergillus fumigatus; assay: Antimicrobial activity against Aspergillus fumigatus by micro-broth dilution method; method in brief: as §2
[5] = test system: Trichophyton rubrum; assay: Antimicrobial activity against Trichophyton rubrum by micro-broth dilution method; method in brief: as §2
[6] = test system: Nannizzia gypsea; assay: Antimicrobial activity against Microsporum gypseum by micro-broth dilution method; method in brief: as §2
[7] = test system: Candida parapsilosis; assay: Antimicrobial activity against Candida parapsilosis by micro-broth dilution method; details: Lodderomyces parapsilosis; method in brief: as §2
[8] = test system: Pichia kudriavzevii; assay: Antimicrobial activity against Candida krusei by micro-broth dilution method; method in brief: as §2

SMILES | MIC80 [1] | MIC80 [2] | MIC80 [3] | MIC80 [4] | MIC80 [5] | MIC80 [6] | MIC80 [7] | MIC80 [8]
CC(C)N(Cc1ccccc1Cl)CC(O)(Cn1cncn1)c1ccc(F)cc1F (stereo not given) | 0.25 µg/mL (≈ 0.594 µM) | 0.25 µg/mL (≈ 0.594 µM) | 0.0625 µg/mL (≈ 0.148 µM) | > 64 µg/mL | 0.25 µg/mL (≈ 0.594 µM) | 0.0625 µg/mL (≈ 0.148 µM) | 0.25 µg/mL (≈ 0.594 µM) | 0.0625 µg/mL (≈ 0.148 µM)
C[C@@H](c1ncncc1F)[C@](O)(Cn1cncn1)c1ccc(F)cc1F [VORICONAZOLE] | 0.0156 µg/mL (≈ 0.0447 µM) | 0.0039 µg/mL (≈ 0.0112 µM) | 0.0156 µg/mL (≈ 0.0447 µM) | 0.25 µg/mL (≈ 0.716 µM) | 0.0625 µg/mL (≈ 0.179 µM) | 0.0039 µg/mL (≈ 0.0112 µM) | 0.0039 µg/mL (≈ 0.0112 µM) | 0.0625 µg/mL (≈ 0.179 µM)
CCCCN(Cc1ccccc1)CC(O)(Cn1cncn1)c1ccc(F)cc1F (stereo not given) | 0.0625 µg/mL (≈ 0.156 µM) | 0.0625 µg/mL (≈ 0.156 µM) | 0.0625 µg/mL (≈ 0.156 µM) | > 64 µg/mL | 0.25 µg/mL (≈ 0.624 µM) | 0.0156 µg/mL (≈ 0.039 µM) | 0.0625 µg/mL (≈ 0.156 µM) | 0.25 µg/mL (≈ 0.624 µM)
CCCN(Cc1ccc(Br)cc1)CC(O)(Cn1cncn1)c1ccc(F)cc1F (stereo not given) | 0.25 µg/mL (≈ 0.537 µM) | 0.0625 µg/mL (≈ 0.134 µM) | 0.0625 µg/mL (≈ 0.134 µM) | > 64 µg/mL | 0.25 µg/mL (≈ 0.537 µM) | 0.0625 µg/mL (≈ 0.134 µM) | 0.0156 µg/mL (≈ 0.0335 µM) | 0.25 µg/mL (≈ 0.537 µM)
Cc1ccccc1CN(CC(O)(Cn1cncn1)c1ccc(F)cc1F)C(C)C (stereo not given) | 0.25 µg/mL (≈ 0.624 µM) | 0.25 µg/mL (≈ 0.624 µM) | 0.0156 µg/mL (≈ 0.039 µM) | > 64 µg/mL | 0.25 µg/mL (≈ 0.624 µM) | 0.0625 µg/mL (≈ 0.156 µM) | 0.0625 µg/mL (≈ 0.156 µM) | 0.25 µg/mL (≈ 0.624 µM)
CC(C)N(Cc1ccc(Br)cc1)CC(O)(Cn1cncn1)c1ccc(F)cc1F (stereo not given) | 0.25 µg/mL (≈ 0.537 µM) | 0.0625 µg/mL (≈ 0.134 µM) | 0.0039 µg/mL (≈ 0.00838 µM) | 4 µg/mL (≈ 8.6 µM) | 0.0625 µg/mL (≈ 0.134 µM) | 0.0156 µg/mL (≈ 0.0335 µM) | 0.0625 µg/mL (≈ 0.134 µM) | 0.25 µg/mL (≈ 0.537 µM)
CC(C)N(Cc1ccccc1Br)CC(O)(Cn1cncn1)c1ccc(F)cc1F (stereo not given) | 0.25 µg/mL (≈ 0.537 µM) | 0.0625 µg/mL (≈ 0.134 µM) | 0.25 µg/mL (≈ 0.537 µM) | > 64 µg/mL | 0.0625 µg/mL (≈ 0.134 µM) | 0.0156 µg/mL (≈ 0.0335 µM) | 0.0625 µg/mL (≈ 0.134 µM) | 0.25 µg/mL (≈ 0.537 µM)
CCc1ccc(CN(CC(O)(Cn2cncn2)c2ccc(F)cc2F)C(C)C)cc1 (stereo not given) | 1 µg/mL (≈ 2.41 µM) | 1 µg/mL (≈ 2.41 µM) | 0.0625 µg/mL (≈ 0.151 µM) | > 64 µg/mL | 1 µg/mL (≈ 2.41 µM) | 0.25 µg/mL (≈ 0.603 µM) | 1 µg/mL (≈ 2.41 µM) | 1 µg/mL (≈ 2.41 µM)
C[C@@H]1[C@H](O)[C@@H](C)/C=C/C=C/C=C/C=C/C=C/C=C/C=C/[C@H](O[C@@H]2O[C@H](C)[C@@H](O)[C@H](N)[C@@H]2O)C[C@@H]2O[C@](O)(C[C@@H](O)C[C@@H](O)[C@H](O)CC[C@@H](O)C[C@@H](O)CC(=O)O[C@H]1C)C[C@H](O)[C@H]2C(=O)O [AMPHOTERICIN B] | 2 µg/mL (≈ 2.16 µM) | 2 µg/mL (≈ 2.16 µM) | 2 µg/mL (≈ 2.16 µM) | 64 µg/mL (≈ 69.3 µM) | 2 µg/mL (≈ 2.16 µM) | 2 µg/mL (≈ 2.16 µM) | 2 µg/mL (≈ 2.16 µM) | 2 µg/mL (≈ 2.16 µM)
CCCN(Cc1ccc(Cl)cc1)CC(O)(Cn1cncn1)c1ccc(F)cc1F (stereo not given) | 0.0625 µg/mL (≈ 0.148 µM) | 0.25 µg/mL (≈ 0.594 µM) | 0.0625 µg/mL (≈ 0.148 µM) | 64 µg/mL (≈ 152 µM) | 1 µg/mL (≈ 2.38 µM) | 0.0625 µg/mL (≈ 0.148 µM) | 0.25 µg/mL (≈ 0.594 µM) | 0.0625 µg/mL (≈ 0.148 µM)
CCCN(Cc1cccc(F)c1)CC(O)(Cn1cncn1)c1ccc(F)cc1F (stereo not given) | 0.0625 µg/mL (≈ 0.155 µM) | 0.25 µg/mL (≈ 0.618 µM) | 0.0156 µg/mL (≈ 0.0386 µM) | > 64 µg/mL | 1 µg/mL (≈ 2.47 µM) | 0.0625 µg/mL (≈ 0.155 µM) | 0.0625 µg/mL (≈ 0.155 µM) | 0.0625 µg/mL (≈ 0.155 µM)
CC(C)N(Cc1ccc(Cl)cc1)CC(O)(Cn1cncn1)c1ccc(F)cc1F (stereo not given) | 0.25 µg/mL (≈ 0.594 µM) | 0.25 µg/mL (≈ 0.594 µM) | 0.0625 µg/mL (≈ 0.148 µM) | 1 µg/mL (≈ 2.38 µM) | 0.25 µg/mL (≈ 0.594 µM) | 0.0625 µg/mL (≈ 0.148 µM) | 0.0625 µg/mL (≈ 0.148 µM) | 0.0625 µg/mL (≈ 0.148 µM)
CC(C)N(Cc1cccc(F)c1)CC(O)(Cn1cncn1)c1ccc(F)cc1F (stereo not given) | 0.0625 µg/mL (≈ 0.155 µM) | 0.0625 µg/mL (≈ 0.155 µM) | 0.0625 µg/mL (≈ 0.155 µM) | 64 µg/mL (≈ 158 µM) | 0.25 µg/mL (≈ 0.618 µM) | 0.0625 µg/mL (≈ 0.155 µM) | 0.0625 µg/mL (≈ 0.155 µM) | 0.0625 µg/mL (≈ 0.155 µM)
OC(Cn1cncn1)(Cn1cncn1)c1ccc(F)cc1F [FLUCONAZOLE] | 1 µg/mL (≈ 3.27 µM) | 1 µg/mL (≈ 3.27 µM) | 0.5 µg/mL (≈ 1.63 µM) | > 64 µg/mL | 4 µg/mL (≈ 13.1 µM) | 0.25 µg/mL (≈ 0.816 µM) | 1 µg/mL (≈ 3.27 µM) | 4 µg/mL (≈ 13.1 µM)
CCCCN(Cc1ccc(Cl)cc1Cl)CC(O)(Cn1cncn1)c1ccc(F)cc1F (stereo not given) | 1 µg/mL (≈ 2.13 µM) | 1 µg/mL (≈ 2.13 µM) | 0.0039 µg/mL (≈ 0.00831 µM) | > 64 µg/mL | 16 µg/mL (≈ 34.1 µM) | 0.25 µg/mL (≈ 0.533 µM) | 4 µg/mL (≈ 8.52 µM) | 16 µg/mL (≈ 34.1 µM)
CCCN(Cc1ccc(C)cc1)CC(O)(Cn1cncn1)c1ccc(F)cc1F (stereo not given) | 0.25 µg/mL (≈ 0.624 µM) | 0.0625 µg/mL (≈ 0.156 µM) | 0.0625 µg/mL (≈ 0.156 µM) | > 64 µg/mL | 0.25 µg/mL (≈ 0.624 µM) | 0.0156 µg/mL (≈ 0.039 µM) | 0.0625 µg/mL (≈ 0.156 µM) | 0.0625 µg/mL (≈ 0.156 µM)
CCCN(Cc1ccccc1Cl)CC(O)(Cn1cncn1)c1ccc(F)cc1F (stereo not given) | 0.0625 µg/mL (≈ 0.148 µM) | 0.25 µg/mL (≈ 0.594 µM) | 0.25 µg/mL (≈ 0.594 µM) | > 64 µg/mL | 4 µg/mL (≈ 9.5 µM) | 0.0156 µg/mL (≈ 0.0371 µM) | 0.25 µg/mL (≈ 0.594 µM) | 0.25 µg/mL (≈ 0.594 µM)
CCCN(Cc1ccc(F)cc1)CC(O)(Cn1cncn1)c1ccc(F)cc1F (stereo not given) | 0.0625 µg/mL (≈ 0.155 µM) | 0.25 µg/mL (≈ 0.618 µM) | 0.0625 µg/mL (≈ 0.155 µM) | > 64 µg/mL | 1 µg/mL (≈ 2.47 µM) | 0.0039 µg/mL (≈ 0.00964 µM) | 0.0625 µg/mL (≈ 0.155 µM) | 0.0625 µg/mL (≈ 0.155 µM)
CCCN(Cc1ccccc1F)CC(O)(Cn1cncn1)c1ccc(F)cc1F (stereo not given) | 0.25 µg/mL (≈ 0.618 µM) | 0.0625 µg/mL (≈ 0.155 µM) | 0.0156 µg/mL (≈ 0.0386 µM) | > 64 µg/mL | 1 µg/mL (≈ 2.47 µM) | 0.0156 µg/mL (≈ 0.0386 µM) | 0.0625 µg/mL (≈ 0.155 µM) | 0.0625 µg/mL (≈ 0.155 µM)
CCCCN(Cc1ccc(C)cc1)CC(O)(Cn1cncn1)c1ccc(F)cc1F (stereo not given) | 0.25 µg/mL (≈ 0.603 µM) | 1 µg/mL (≈ 2.41 µM) | 4 µg/mL (≈ 9.65 µM) | > 64 µg/mL | 1 µg/mL (≈ 2.41 µM) | 0.25 µg/mL (≈ 0.603 µM) | 1 µg/mL (≈ 2.41 µM) | 1 µg/mL (≈ 2.41 µM)
CCCN(Cc1ccc(CC)cc1)CC(O)(Cn1cncn1)c1ccc(F)cc1F (stereo not given) | 1 µg/mL (≈ 2.41 µM) | 0.25 µg/mL (≈ 0.603 µM) | 0.0156 µg/mL (≈ 0.0376 µM) | > 64 µg/mL | 1 µg/mL (≈ 2.41 µM) | 0.25 µg/mL (≈ 0.603 µM) | 0.25 µg/mL (≈ 0.603 µM) | 1 µg/mL (≈ 2.41 µM)
CCCCN(Cc1ccc(Br)cc1)CC(O)(Cn1cncn1)c1ccc(F)cc1F (stereo not given) | 0.25 µg/mL (≈ 0.522 µM) | 1 µg/mL (≈ 2.09 µM) | 4 µg/mL (≈ 8.34 µM) | > 64 µg/mL | 0.25 µg/mL (≈ 0.522 µM) | 1 µg/mL (≈ 2.09 µM) | 0.25 µg/mL (≈ 0.522 µM) | 1 µg/mL (≈ 2.09 µM)
CC(C)N(Cc1ccccc1F)CC(O)(Cn1cncn1)c1ccc(F)cc1F (stereo not given) | 0.25 µg/mL (≈ 0.618 µM) | 0.25 µg/mL (≈ 0.618 µM) | 0.0625 µg/mL (≈ 0.155 µM) | > 64 µg/mL | 1 µg/mL (≈ 2.47 µM) | 0.0625 µg/mL (≈ 0.155 µM) | 0.0625 µg/mL (≈ 0.155 µM) | 0.25 µg/mL (≈ 0.618 µM)
CCCCN(Cc1ccc(F)cc1)CC(O)(Cn1cncn1)c1ccc(F)cc1F (stereo not given) | 0.25 µg/mL (≈ 0.597 µM) | 0.25 µg/mL (≈ 0.597 µM) | 0.25 µg/mL (≈ 0.597 µM) | > 64 µg/mL | 1 µg/mL (≈ 2.39 µM) | 0.0156 µg/mL (≈ 0.0373 µM) | 0.0625 µg/mL (≈ 0.149 µM) | 1 µg/mL (≈ 2.39 µM)
CCCN(Cc1ccccc1C)CC(O)(Cn1cncn1)c1ccc(F)cc1F (stereo not given) | 0.25 µg/mL (≈ 0.624 µM) | 0.0625 µg/mL (≈ 0.156 µM) | 0.0625 µg/mL (≈ 0.156 µM) | > 64 µg/mL | 4 µg/mL (≈ 9.99 µM) | 0.0039 µg/mL (≈ 0.00974 µM) | 0.0625 µg/mL (≈ 0.156 µM) | 0.0625 µg/mL (≈ 0.156 µM)
